The values below come from paper PMC7591087 (Drug Design, Development and Therapy, 2020).

The term Tmax denotes the time from dosing to the highest level.

Like-named read-outs stand apart in the source and are kept apart here.

For data set [1] the following is noted: repeated once-daily administrations in healthy subjects, NCT00961025; cited from earlier work.
The next data set deals with CYP enzymes. The note with it: in vitro studies; cited from earlier work.
The nature of data set [2]: Steady-state pharmacokinetics. Particulars: human, plasma, oral. It is filed as in vivo. The method, boiled down: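 Crossover design in healthy males: 5 mg, 30 mg, or both test compounds orally once daily for 7 days, fasted, with 7-day washouts. A validated LC-MS/MS assay measured parent drugs and metabolites, and steady-state Tmax was taken directly from observed data. Analysis covered 34 completers.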

Data set [3] is described as follows: Safety and tolerability assessment. The data set is classed as in vivo, human. The method in brief:
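Healthy males in a randomized, open-label, six-sequence, three-period crossover took one test compound at 5 mg, another at 30 mg, or both together, orally once daily for 7 days with 150 mL water while fasted, with 7-day washouts. Investigators monitored vital signs, physical exam, clinical labs, 12-lead ECG and adverse events, coding events with MedDRA 19.0. Analysis covered 35 subjects dosed at least once.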

The conditions of data set [4]: once-daily oral administration; cited from earlier work.
For a further data set, the system named is CYP enzyme. Particulars: in vivo; cited from earlier work.
Where [5] appears, read: number of subjects who reported ADRs (the number of ADRs), N=35.

`CC(C)(C)OC[C@@H]1C(=O)NCCN1C(=O)C[C@H](N)Cc1cc(F)c(F)cc1F` [Evogliptin]: in data set [1], the “terminal half-life (t1/2)” value is 33 to 39 h and the “time to reach a maximum plasma concentration (Tmax)” value is 4 to 5 h. Besides, the “induction or inhibition of CYP enzymes” value in the data set on CYP enzymes is listed as “does not induce or inhibit CYP enzymes”. The Tmax in data set [2] (5 mg) stood at 4.5 h. Moreover, in data set [3] (setting [5]), the “ADR: Diarrhoea” value is reported as 1 (1), the “ADR: Dyspepsia” value is 1 (1), the “ADR: Headache” value is 1 (1) and the “ADR: Lip blister” value is recorded as 1 (1). Moreover, in data set [3] (setting [5]), the “ADR: Muscle twitching” value was 1 (1), the “ADR: Musculoskeletal stiffness” value is listed as 1 (1), the “ADR: Oropharyngeal swelling” value was 1 (1) and the “ADR: Vomiting” value was 1 (1).

Take `CCc1ccc(CCOc2ccc(CC3SC(=O)NC3=O)cc2)nc1` (stereo not drawn) [Pioglitazone]: the results for the Tmax entry in data set [4], in data set [2] and in data set [2] (30 mg) were “about 2 hours”, 3 h and 2 h, respectively. For the same molecule, the “CYP enzyme induction or inhibition” value in the data set on CYP enzyme is listed as “No clinically significant CYP enzyme induction or inhibition”. Moreover, the “number of AEs reported” value in data set [3] (all adverse events after each treatment, 35 subjects) was 3 AEs. In data set [3] (setting [5]), the “ADR: Amylase increased” value is 1 (1).
